Each structure is given as a SMILES string. pEC50: −log10 of the molar value.

The assay has as its target T1, Mas-related G-protein coupled receptor member X1 (Mus musculus, UniProt Q8CIP3).
T1 sequence (Q8CIP3 whole entry): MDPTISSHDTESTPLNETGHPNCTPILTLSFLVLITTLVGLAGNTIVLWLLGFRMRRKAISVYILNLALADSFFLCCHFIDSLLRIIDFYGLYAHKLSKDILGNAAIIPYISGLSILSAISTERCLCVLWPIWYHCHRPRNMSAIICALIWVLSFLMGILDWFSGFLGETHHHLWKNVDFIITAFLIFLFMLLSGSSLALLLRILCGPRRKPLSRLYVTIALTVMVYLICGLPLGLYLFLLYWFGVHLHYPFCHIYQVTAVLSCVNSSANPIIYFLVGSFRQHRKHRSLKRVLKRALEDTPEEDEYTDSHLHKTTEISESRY
The assay can be described thus: Agonist activity at mouse MrgC11 transfected in HEK293 cells by FLIPR assay. A digest of the protocol: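 Rodent Mrg receptors were transiently transfected into HEK293 or KNRK cells, which were plated at 25,000 cells/well and imaged 2 days later. Cells were loaded with 2 μM Fluo 4AM and 1% Trypan Red in HBSS for 50 min at 37°C, then held 10 min at room temperature.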

Take `N=C(N)Nc1cccc(C(N)C(=O)N[C@@H](Cc2ccccc2)C(N)=O)c1` (stereo partly specified): the negative-log EC50 (pEC50) (commonly the negative decadic logarithm of the EC50, by convention in mol/L) was 4.50.

Values taken from BindingDB's records for doi:10.1016/j.bmc.2014.09.025 (Johns Hopkins University, 2014).
